# Rows were chosen to be rich in hits. Some 5.1% of all compounds tested hit in one or more screens of this group.
# STAT1 blocker: inhibitors of IFN-gamma induced STAT1 signaling | inhibition, % at 5.5 µM | NIH 3T3 STAT1-luciferase reporter, luminescence | AID 920 | 200,000 tested, 0.35% active;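 active = inhibition above a set limit, the mean inhibition across all tested compounds plus 3 SD, cut at about 34% in these data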;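 also: 0% = IFN-gamma with DMSO and 100% = IFN-gamma with 300 µM nifuroxazide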
# STAT3 blocker: STAT3 signaling inhibition | U3A cells, IL-6 STAT3-luciferase reporter, luminescence; host cell line lacks STAT1 | 190,000 tested, 0.89% active | inhibition, % at 5.5 µM;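 active = inhibition above the mean inhibition across all screened compounds plus 3 SD, cut at about 44% in these data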;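 also: 0% = DMSO only wells and 100% = 100 µM nifuroxazide control wells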
# APP 5'UTR act: activates APP 5'UTR luciferase reporter; activation, % at 2 µM; 190,000 tested, 1% active; SH-SY5Y APP 5'UTR luciferase reporter, luminescence; zero percent = DMSO vehicle wells;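 active = activation above a set limit, based on mean plus 3 SD of controls, cut at about 140% in these data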
# STAT1 act-1: increases IFN-gamma driven STAT1 reporter signal; 200,000 tested, 2.6% active; NIH 3T3 STAT1-luciferase reporter, luminescence; 100% = IFN-gamma alone, no compound; activation (% of control), % at 5.5 µM;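 active = activation above the screen-wide mean activation plus 3 SD, cut at about 130% in these data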;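 also: raw ratio to IFN-gamma control signal so 100% means no change and 0% no light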
# STAT3 act-1: STAT3 signaling activation | activation (% of control), % at 5.6 µM | U3A cells, IL-6 STAT3-luciferase reporter, luminescence; 100% = signal with IL-6 EC80 alone | 190,000 tested, 0.91% active | AID 871;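 active = activation above the screen-wide mean of compound activation plus 3 SD, cut at about 130% in these data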;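 also: 0% = background luminescence of wells with medium and substrate only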
#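 system = STAT3-luciferase reporter U3A cells | reagent = IL-6 stimulus at 33 ng/mL final | timing = 1 h compound pre-exposure, 6 h IL-6 stimulation, 37 °C | measured by = luminescence | evaluation = % activation versus median of IL-6-stimulated wells | control set = IL-6-only wells as 100% reference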
# NF-kB expr up: raises NF-kB expression in human neuronal cells; NF-kB reporter expression; active compounds read high; fold change at 12.5 µM; 190,000 tested, 1.6% active; in the data active = fold change above about 3.3
# STAT3 act-2: STAT3 activation, confirmation assay; 1,200 tested, 64% active; shares compounds with STAT3 act-1; AID 1267; U3A STAT3-luciferase reporter, IL-6 potentiation, luminescence; U3A cells lack STAT1; 100 means same as IL-6 alone; potentiation (% of control), % at 5.7 µM;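 active = percent activation of the STAT3 luciferase reporter above a set limit taken from the earlier primary screen, cut at about 130% in these data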;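 also: 0% = background signal of medium plus substrate and 100% = median of IL-6 with DMSO wells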
# NFkB act 2: activates NF-kappaB, counter-screen to STAT3 activators | AID 1309 | human cells, NF-kappaB reporter activation | activation (% of control), % at 5.7 µM | 1,200 tested, 11% active | shares compounds with STAT3 act-1; in the data active = activation above about 120%;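 also: reporter induced by TNF-alpha stimulation; 100% = median of stimulated DMSO wells and 0% = no signal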
# STAT1 act-2: activates STAT1, counter-screen to STAT3 activators | NIH 3T3 STAT1-luciferase reporter, IFN-gamma, luminescence | AID 1318 | 1,200 tested, 13% active | activation (% of control), % at 5.7 µM | shares compounds with STAT3 act-1;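 active = activation above the solvent-only control well mean plus 3 SD, set per screening run, cut at about 120% in these data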;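 also: 100% = IFN-gamma with DMSO median signal so 100% means no change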
# Starred values were filed as active, the others as inactive; . = not tested or not shown; ! = a repeat was not active.
SMILES,STAT1 blocker,STAT3 blocker,APP 5'UTR act,STAT1 act-1,STAT3 act-1,NF-kB expr up,STAT3 act-2,NFkB act 2,STAT1 act-2
CCC(=O)NCCSc1c[nH]c2ccccc12,4,-47,4,97,145*,1.1,141*,105,108
O=C(CN1CCC(NC(=O)c2ccco2)CC1)Nc1ccccc1[N+](=O)[O-],6,-40,4,92,138*,0.91,144*,104,92
CC(=O)c1ccc(N2C(=O)[C@@H]3C(CCC(N)=O)NC4(C(=O)Nc5c4ccc(Cl)c5C)[C@@H]3C2=O)cc1 (stereo partly drawn),16,-38,0,86,137*,0.96,128,102,91
COc1ccc(C2c3[nH]c4ccccc4c3CCN2Cc2ccoc2)c(F)c1 (stereo not drawn),1,-16,-5,98,118,0.87,.,.,.
Cc1ccc(NC(=O)CS(=O)CC(=O)N(c2ccc(C)cc2)C(C)C(=O)NC2CCCCC2)cc1 (stereo not drawn),-5,6,0,104,98,0.47,.,.,.
O=C(c1ccco1)[C@@H]1[C@@H]2C(=O)N(c3ccc(Br)cc3)C(=O)[C@@H]2C2c3ccccc3C=CN21 (stereo partly drawn),-3,-48,2,103,142*,.,125,106,106
O=C(Cc1ccc(Cl)cc1)Nc1ncc([N+](=O)[O-])s1,2,4,39,98,101,1.8,.,.,.
Cc1nonc1CC(=O)N1CCc2c([nH]c3ccccc23)C1c1ccccc1F (stereo not drawn),-11,-50,-8,109,149*,0.99,143*,105,93
Cc1nn(-c2ccccc2)c2c1C(c1ccccc1)C(C#N)=C(N)O2 (stereo not drawn),4,-22,26,96,122,1.1,.,.,.
COc1ccc(C(C(=O)NC2CCCC2)N(C(=O)c2ccoc2C)c2ccc(C)c(C)c2)cc1 (stereo not drawn),-9,-10,.,108,108,0.93,.,.,.
CC(C)CCNC(=O)Cc1ccccc1[N+](=O)[O-],10,-47,12,91,150*,0.92,128,102,96
CC1=C([N+](=O)[O-])C(c2cccc(Br)c2)C2=C(N1)c1ccccc1C2=O (stereo not drawn),-12,-76,-86,111,175*,4.5*,149*,149*,110
CCC(=O)c1ccc(OCC(O)Cn2nnc3ccccc32)cc1 (stereo not drawn),-6,0,20,104,107,1.4,.,.,.
N#C/C(=C(/O)COC(=O)CCc1ccc(S(=O)(=O)N2CCOCC2)cc1)c1nc2ccccc2[nH]1,16,-55,8,86,149*,2.6,144*,102,86
COc1ccccc1Cc1nc(-c2ccc(Br)o2)no1,-7,-64,12,106,156*,1.6,136*,114,126*
Cc1ccc(C(=O)Nc2ccc3cn[nH]c3c2)cc1S(=O)(=O)N1CCCCC1,-20,-41,46,118,143*,1.6,139*,116,142*
COc1ccc2nc(C)cc(SCC(=O)O)c2c1,-8,-40,9,107,140*!,1.1,95,105,103
C=CCSC1=N/C(=C\c2ccc(C(=O)O)cc2)C(=O)S1,-8,2,-8,106,105,0.91,.,.,.
CCN=c1scc(C)n1/N=C/c1cc(Br)c(O)c(OC)c1,-4,11,22,102,99,1.1,.,.,.
O=P(c1ccccc1)(c1ccccc1)c1nc(-c2ccc(Cl)cc2)oc1N1CCOCC1,-1,17,14,100,92,0.97,.,.,.
O=[N+]([O-])c1ccccc1Oc1ncccc1[N+](=O)[O-],2,3,1,98,102,1.1,.,.,.
COCCn1nnnc1C(c1cc2cc(C)ccc2[nH]c1=O)N1CCc2ccccc21 (stereo not drawn),5,-59,.,96,150*,1,106,108,97
Cc1c(Cl)sn(-c2ccc(Cl)cc2)c1=O,-21,7,-92,117,100,0.14,.,.,.
O=c1c(Cl)c(N/N=C/c2ccc(Br)cc2)cnn1-c1ccccc1,-11,-55,5,110,150*,0.99,126,101,102
Cc1noc(C)c1S(=O)(=O)N(CC(=O)N1CCn2c1nc1ccccc12)c1ccc(C(C)C)cc1,0,-55,1,100,149*,0.95,138*,105,110
SMILES,STAT1 blocker,STAT3 blocker,APP 5'UTR act,STAT1 act-1,STAT3 act-1,NF-kB expr up,STAT3 act-2,NFkB act 2,STAT1 act-2
Cc1ccc(-n2nc(C)c3c(-c4cccs4)c(C#N)c(N)nc32)cc1,7,-47,4,93,144*,0.86,124,99,103
CN1C/C(=C\c2ccc(N3CCOCC3)cc2)C(=O)/C(=C/c2ccc(N3CCOCC3)cc2)C1,-1,-4,4,101,108,1.1,.,.,.
FC(F)(F)c1cc(Cl)c2nc(-c3ccccc3)cn2c1,-26,-73,164*,123,158*,11*,173*,140*,202*
Cc1nc2nc(-c3ccc(Cl)cc3)nn2c(C)c1Cl,9,-84,9,92,167*,1.9,164*,118,124*
O=C(O)CCC(C(=O)O)n1c(O)c(C2=c3ccccc3=NC2=O)sc1=S (stereo not drawn),-4,-46,-2,105,145*,1.2,138*,105,97
Nc1ccc(C(=O)OCC(=O)Nc2ccc([N+](=O)[O-])cc2C(F)(F)F)cc1,8,-1,0,93,97,0.96,.,.,.
COc1ccc([N+](=O)[O-])cc1NC(=O)c1ccc(N(Cc2ccccc2Cl)S(C)(=O)=O)cc1,-4,0,-12,103,98,0.61,.,.,.
CC1Cc2nc(SCC(=O)Nc3nc4ccccc4s3)n(C)c(=O)c2S1 (stereo not drawn),10,19,1,91,91,0.53,.,.,.
COc1ccc(/C=C/C(=O)c2cc(F)ccc2OC(=O)c2ccccc2C)cc1OC,1,-48,-97,100,143*,2.6,103,156*,102
O=C1CCCCCN1Cc1nnc(SCc2nc3ccccc3s2)n1-c1ccccn1,-28,-39,86,127,140*,1.1,151*,129*,145*
CCC(Sc1nnnn1-c1ccccc1)C(=O)Nc1nc2ccccc2s1 (stereo not drawn),-1,-64,12,101,157*,1.4,155*,112,113
